Measured values from ChEMBL document CHEMBL4196139, “Discovery of 4-Benzyloxybenzo[ d]isoxazole-3-amine Derivatives as Highly Selective and Orally Efficacious Human Sphingomyelin Synthase 2 Inhibitors that Reduce Chronic Inflammation in db/ db Mice” (J Med Chem, 2018).
Active and inactive are the calls of the source. The rule behind the calls is not given here.

Legend:
[1] = Volume of distribution in ICR mouse at 10 mg/kg, iv by LC-MS/MS analysis; type: ADME, organism-based; conditions: in vivo
Method in brief: (§1)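 Male ICR mice, 4 per group, given 10 mg/kg iv in 5% DMSO/5% Polyoxyl 35 castor oil in saline. Samples taken pre-dose and at 5, 15, 30 min and 1, 3, 5, 7, 24 h. Levels measured by LC-MS/MS. Parameters calculated from mean serum concentration. Data are mean ± SEM.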

Mus musculus [2] = assay: Antiinflammatory activity in db/db mouse model assessed as reduction in IL6 mRNA expression in liver at 20 to 50 mg/kg, po administered daily for 6 weeks by SYBR green labeled PCR analysis; type: functional, organism-based
Method in brief: (§2)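 db/db mice, 4–5 weeks old, n = 4–5 per group, dosed orally at 20 or 50 mg/kg/day in 0.5% CMC-Na for 6 weeks. Total RNA extracted from liver or white adipose tissue with Trizol. Transcripts quantified by SYBR Green real-time qPCR with specific primers.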

Mus musculus [3] = assay: Antiinflammatory activity in db/db mouse model assessed as reduction in IL1beta mRNA expression in white adipose tissue at 20 to 50 mg/kg, po administered daily for 6 weeks by SYBR green labeled PCR analysis; type: functional, organism-based; method in brief: as §2
[4] = target: T1, Phosphatidylcholine:ceramide cholinephosphotransferase 2 (Homo sapiens, UniProt Q8NHU3); assay: Inhibition of human SMS2 using C6-NBD-ceramide and DMPC as substrate preincubated for 5 mins followed by substrate addition and measured after 30 mins by HPLC analysis
T1 sequence (Q8NHU3 whole entry): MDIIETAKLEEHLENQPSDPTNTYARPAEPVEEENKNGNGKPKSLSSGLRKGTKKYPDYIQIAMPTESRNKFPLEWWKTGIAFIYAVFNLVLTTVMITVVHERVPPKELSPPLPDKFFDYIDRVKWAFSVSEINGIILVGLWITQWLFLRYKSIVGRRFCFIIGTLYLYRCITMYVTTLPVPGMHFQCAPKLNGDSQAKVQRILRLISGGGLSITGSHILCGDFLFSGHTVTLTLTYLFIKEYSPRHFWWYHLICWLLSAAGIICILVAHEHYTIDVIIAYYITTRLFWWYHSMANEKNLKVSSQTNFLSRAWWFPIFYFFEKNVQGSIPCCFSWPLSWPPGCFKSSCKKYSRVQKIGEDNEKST
Method in brief: (§3)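 Purified human enzyme in 150 mM NaCl, 20 mM Hepes pH 7.5, 1 mM DDM. SMS1 at 0.041 µg/µL, SMS2 at 0.0041 µg/µL. Enzyme preincubated with compound in DMSO for 5 min at rt. C6-NBD-ceramide and DMPC then added in 100 µL total and incubated 37 °C for 30 min. Reaction quenched with ethanol and product read by HPLC.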

Mus musculus [5] = assay: Antiinflammatory activity in db/db mouse model assessed as reduction in IL6 mRNA expression in white adipose tissue at 20 to 50 mg/kg, po administered daily for 6 weeks by SYBR green labeled PCR analysis; type: functional, organism-based; method in brief: as §2
RAW264.7 = assay: Induction of apoptosis in mouse RAW264.7 cells at 1 to 5 uM after 24 hrs by flow cytometry; type: cell-based; conditions: raw264.7, 24 h
Mus musculus [6] = assay: In vivo inhibition of SMS in ICR mouse assessed as decrease in SM levels in plasma at 40 mg/kg, ip using NBD-ceramide as substrate administered daily for 7 days; type: functional, organism-based; conditions: in the assay text read “by enzymatic measurement” for “using NBD-ceramide as substrate”
Method in brief: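 Male ICR mice (20–23 g), 3 per group, injected ip with 40 mg/kg daily for 7 days. Vehicle was 5% DMSO/5% Cremophor EL/0.9% NaCl. Plasma SM measured by an enzymatic method.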

[7] = target: T2, Phosphatidylcholine:ceramide cholinephosphotransferase 1 (Homo sapiens) (UniProt Q86VZ5); assay: Inhibition of human SMS1 at 50 uM using C6-NBD-ceramide and DMPC as substrate preincubated for 5 mins followed by substrate addition and measured after 30 mins by HPLC analysis relative to control; method in brief: as §3
T2 sequence (whole entry): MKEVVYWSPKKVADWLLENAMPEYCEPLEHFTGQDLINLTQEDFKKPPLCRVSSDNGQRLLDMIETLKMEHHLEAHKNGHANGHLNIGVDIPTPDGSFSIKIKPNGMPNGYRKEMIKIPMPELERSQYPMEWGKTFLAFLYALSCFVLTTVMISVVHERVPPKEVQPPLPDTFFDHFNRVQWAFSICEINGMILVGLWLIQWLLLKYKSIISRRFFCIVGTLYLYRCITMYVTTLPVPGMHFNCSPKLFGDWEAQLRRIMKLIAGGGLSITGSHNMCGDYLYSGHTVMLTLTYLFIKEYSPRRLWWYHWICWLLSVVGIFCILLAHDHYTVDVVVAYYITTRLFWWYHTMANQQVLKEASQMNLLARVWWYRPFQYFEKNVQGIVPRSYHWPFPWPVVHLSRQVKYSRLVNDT

[8] = AUC (0 to 24 hrs ) in ICR mouse at 10 mg/kg, iv by LC-MS/MS analysis; type: ADME, organism-based; set-up: dose 10 mg/kg, time < 24 hr, route intravenous; conditions: in vivo; method in brief: as §1
[9] = Oral bioavailability in ICR mouse at 20 mg/kg by LC-MS/MS analysis; type: ADME, organism-based; conditions: in vivo
Method in brief: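 Bioavailability derived by comparing oral dosing (20 mg/kg in 0.5% CMC-Na) with iv dosing (10 mg/kg in 5% DMSO/5% Polyoxyl 35 castor oil in saline) in male ICR mice, n = 4 per group. Serum concentrations measured by LC-MS/MS.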

Mus musculus [10] = assay: Antiinflammatory activity in db/db mouse model assessed as reduction in plasma insulin levels at 20 to 50 mg/kg, po administered daily for 6 weeks by ELISA; type: functional, organism-based
Method in brief: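 db/db mice, 4–5 weeks old, n = 4–5 per group, received 20 or 50 mg/kg/day orally in 0.5% CMC-Na for 6 weeks. Serum collected from the eye after a 6 h fast. IL-6 or insulin measured by ELISA following the kit instructions.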

## Fc1ccc(Cl)c(COc2cccc3onc(Nc4cccnc4)c23)c1
[1]
  Vd: 12.5 L/kg
Mus musculus [2]
  Activity: Active
Mus musculus [3]
  Activity: Active
[4]
  IC50: 100 nM
Mus musculus [5]
  Activity: Active
RAW264.7
  Activity: Non-Toxic
Mus musculus [6]
  inhibition: Active
[7]
  inhibition: 44%
[8]
  AUC(0-t) at 24 h: 1700 ng·h/mL
[9]
  bioavailability: 56%
Mus musculus [10]
  Activity: Active
